Laboratory results reported in publication PMC7108400 (Leukemia research, 2019).
Entries after “also recorded” stand apart in the source; their conditions may differ. Like-named read-outs stand apart in the source and are kept apart here.

Assays:
[1] = Dose-limiting toxicities and MTD/RP2D determination; type: in vivo
[2] = Panobinostat plasma pharmacokinetics, cycle 1 day 8, non-compartmental; type: in vivo, human; details: for CL/F / AUC / AUC(0-t) / Vd/F: geometric mean (%CV); for Cmax / AUC / AUC(0-t) / half-life / Tmax / Vd/F: human, plasma, oral; for AUC: AUC0inf; for half-life: T1/2, Median (range); for Tmax: Median (range); for Vd/F: Vz/F
How it was run: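 Adults <65 y with newly diagnosed high-risk AML received oral HDAC-inhibitor test compound thrice weekly from day 8, after idarubicin 12 mg/m²/d IV (days 1–3) and ara-C 100 mg/m²/d continuous IV (days 1–7). On cycle 1 day 8, 3 mL blood was drawn pre-dose and at 0.5–28 h. Plasma parameters were derived non-compartmentally; geometric mean (%CV) excluded zero concentrations, and Tmax is median (range).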

[3] = tested on: newly diagnosed primary or secondary high-risk AML; assay: Anti-leukemic efficacy; type: in vivo, human; details: for ORR: 20-mg dose level
[4] = tested on: AML progressed on standard therapy / advanced hematologic malignancies; details: single agent, cited from earlier work
newly diagnosed AML = details: cited from earlier work
[5] = tested on: first relapse or primary refractory AML; details: cited from earlier work
AML = details: cited from earlier work
BRCA1, CHK1, and RAD51 = details: AML cell lines; cited from earlier work
[6] = tested on: AML cell lines and primary AML cells from patients; details: combination with doxorubicin; cited from earlier work
de novo AML = details: cited from earlier work
[7] = 20 mg, PAN 20 mg (expansion phase), N=10
[8] = PAN 20 mg (expansion phase), N=12
[9] = elderly patients (> 65 years), with idarubicin and ara-C

## Cc1[nH]c2ccccc2c1CCNCc1ccc(/C=C/C(=O)NO)cc1 [panobinostat]
[1]; human, in vivo
  Patients who experienced DLTs during induction: 7 patients
  Recommended phase 2 dose (RP2D) of panobinostat: 20 mg
[1]; patients 18–65 years, staggered schedule with idarubicin and ara-C
  MTD: not reached
[2]; PAN 15 mg, N=10
  CL/F: 295 (54.7) L/h
[2]; PAN 20 mg (expansion phase), N=10
  CL/F: 193 (32.3) L/h
[2]; PAN 20 mg, N=11
  CL/F: 269 (68.2) L/h
[2]; PAN 25 mg, N=8
  Tmax, Median (range): 2.02 [1.25–4.90] h
  CL/F: 294 (44.3) L/h
[2]; 15 mg
  Cmax: 0.00603 µg/mL
[2]; 15 mg, PAN 15 mg, N=10
  AUC: 0.0508 µg·h/mL
  half-life: 8.74 h
  Tmax: 3 h
  Vd/F: 3920 L
[2]; 15 mg, AUC0–24, PAN 15 mg, N=10
  AUC(0-t): 0.0425 µg·h/mL
[2]; 20 mg
  Cmax: 0.015 µg/mL
[2]; [7]
  AUC: 0.103 µg·h/mL
  half-life: 7.94 h
  Tmax: 1.98 h
  Vd/F: 1810 L
[2]; 20 mg, PAN 20 mg, N=11
  AUC: 0.0743 µg·h/mL
  half-life: 9.7 h
  Tmax: 1.05 h
  Vd/F: 3790 L
[2]; 20 mg, AUC0–24, PAN 20 mg (expansion phase), N=10
  AUC(0-t): 0.0927 µg·h/mL
[2]; 20 mg, AUC0–24, PAN 20 mg, N=11
  AUC(0-t): 0.0626 µg·h/mL
[2]; 25 mg
  Cmax: 0.0112 µg/mL
[2]; 25 mg, PAN 25 mg, N=8
  AUC: 0.085 µg·h/mL
  half-life: 7.81 h
  Vd/F: 3360 L
[2]; 25 mg, AUC0–24, PAN 25 mg, N=8
  AUC(0-t): 0.0746 µg·h/mL
[3]; 15-mg dose group
  Response rate: 81.8%
[3]; 15-mg dose group (3 patients)
  CRi: 27.3%
[3]; 15-mg dose group (6 patients)
  CR: 54.5%
[3]; escalation phase (9 patients)
  ORR: 60%
[3]; expansion phase (6 patients)
  ORR: 50%
[3]; All patients, N=46
  Complete remission (CR): 20 (43.5) n (%)
  Complete remission with incomplete blood count recovery (CRi): 8 (17.4) n (%)
  Partial remission (PR): 2 (4.3) n (%)
  Response rate (CR or CRi): 28 (60.9) n (%)
  Treatment failure: 13 (28.3) n (%)
[3]; PAN 15 mg, N=11
  Complete remission (CR): 6 (54.5) n (%)
  Complete remission with incomplete blood count recovery (CRi): 3 (27.3) n (%)
  Partial remission (PR): 0 (0.0) n (%)
  Response rate (CR or CRi): 9 (81.8) n (%)
  Treatment failure: 1 (9.1) n (%)
[3]; [8]
  Complete remission (CR): 5 (41.7) n (%)
  Complete remission with incomplete blood count recovery (CRi): 1 (8.3) n (%)
  Partial remission (PR): 1 (8.3) n (%)
  Response rate (CR or CRi): 6 (50.0) n (%)
  Treatment failure: 3 (25.0) n (%)
[3]; PAN 20 mg, N=15
  Complete remission (CR): 7 (46.7) n (%)
  Complete remission with incomplete blood count recovery (CRi): 2 (13.3) n (%)
  Partial remission (PR): 0 (0.0) n (%)
  Response rate (CR or CRi): 9 (60.0) n (%)
  Treatment failure: 6 (40.0) n (%)
[3]; PAN 25 mg, N=8
  Complete remission (CR): 2 (25.0) n (%)
  Complete remission with incomplete blood count recovery (CRi): 2 (25.0) n (%)
  Partial remission (PR): 1 (12.5) n (%)
  Response rate (CR or CRi): 4 (50.0) n (%)
  Treatment failure: 3 (37.5) n (%)
[3]; Ten of 46 patients
  Re-induction rate (second induction cycle): 22%
[3]; all 46 patients
  Overall response rate (ORR) (CR or CRi): 60.9%
[3]; all 46 patients (8 patients)
  CR with incomplete count recovery (CRi): 17.4%
[3]; all 46 patients (20 patients)
  Complete remission (CR): 43.5%
[3]; all patients
  Event-free survival at 1-year: 78.3%
[3]; all patients (11 patients)
  Treatment discontinuation due to disease progression: 23.9%
[3]; current study
  Median overall survival: not reached
[3]; inadequate number of events at last censoring
  Median duration of response: not estimable
1 in 25 mg and 1 in 20 mg expansion groups
  SAE: sepsis: 2 patients
All patients, n=46
  Discontinuation, primary reason death: 5 (10.9) n (%)
PAN 15 mg, n=11
  Discontinuation, primary reason death: 1 (9.1) n (%)
PAN 20 mg (dose expansion), n=12
  Discontinuation, primary reason death: 3 (25) n (%)
All dose groups
  SAE: infections: 5 patients
All in the 20 mg expansion dose group
  On-treatment deaths during the induction phase: 6.5%
All patients
  Deaths during the study period or within 28 days after the end of treatment: 6 deaths
  Deaths in the induction phase: 3 deaths
  Deaths overall (induction and consolidation): 5 deaths
human, in vivo
  Abdominal pain, Any grade: 3 (6.5) n (%)
  Abdominal pain, Grade 3 or 4: 0 (0.0) n (%)
  All-grade cardiac events: 6.5%
  Alopecia, Any grade: 3 (6.5) n (%)
  Alopecia, Grade 3 or 4: 0 (0.0) n (%)
  Anemia, Any grade: 17 (37.0) n (%)
  Anemia, Grade 3 or 4: 15 (32.6) n (%)
  Anemia, all-grade: 37%
  Decreased appetite, Any grade: 10 (21.7) n (%)
  Decreased appetite, Grade 3 or 4: 1 (2.2) n (%)
  Decreased appetite, all-grade: 21.7%
  Diarrhea, Any grade: 25 (54.3) n (%)
  Diarrhea, Grade 3 or 4: 3 (6.5) n (%)
  Discontinuation, primary reason adverse events: 8 (17.4) n (%)
  Discontinued due to AEs: 15.8%
  Dyspepsia, Any grade: 2 (4.3) n (%)
  Dyspepsia, Grade 3 or 4: 0 (0.0) n (%)
  Fatigue, Any grade: 8 (17.4) n (%)
  Fatigue, Grade 3 or 4: 1 (2.2) n (%)
  Fatigue, all-grade: 17.4%
  Febrile neutropenia, Any grade: 17 (37.0) n (%)
  Febrile neutropenia, Grade 3 or 4: 16 (34.8) n (%)
  Febrile neutropenia, all-grade: 37%
  Grade 3 or 4 AEs suspected to be treatment-related: 73.9%
  Hypokalemia, Any grade: 7 (15.2) n (%)
  Hypokalemia, Grade 3 or 4: 3 (6.5) n (%)
  Left ventricular dysfunction, Any grade: 3 (6.5) n (%)
  Left ventricular dysfunction, Grade 3 or 4: 2 (4.3) n (%)
  Leukopenia, Any grade: 2 (4.3) n (%)
  Leukopenia, Grade 3 or 4: 2 (4.3) n (%)
  Leukopenia, all-grade: 4.3%
  Nausea, Any grade: 18 (39.1) n (%)
  Nausea, Grade 3 or 4: 0 (0.0) n (%)
  Neutropenia, Any grade: 9 (19.6) n (%)
  Neutropenia, Grade 3 or 4: 9 (19.6) n (%)
  Neutropenia, all-grade: 19.6%
  Patients with AEs: 84.8%
  Pyrexia, Any grade: 6 (13.0) n (%)
  Pyrexia, Grade 3 or 4: 0 (0.0) n (%)
  SAE: cardiac disorders: 5 patients
  SAE: grade ≥ 3 febrile neutropenia: 10 patients
  Stomatitis, Any grade: 9 (19.6) n (%)
  Stomatitis, Grade 3 or 4: 0 (0.0) n (%)
  Stomatitis, all-grade: 19.6%
  Thrombocytopenia, Any grade: 21 (45.7) n (%)
  Thrombocytopenia, Grade 3 or 4: 21 (45.7) n (%)
  Thrombocytopenia, all-grade: 45.7%
  Treatment discontinuation due to AEs: 17.4%
  Vomiting, Any grade: 10 (21.7) n (%)
  Vomiting, Grade 3 or 4: 0 (0.0) n (%)
  Vomiting, all-grade: 21.7%
[4]; of 86 patients, 60-mg dose
  Complete remission (CR): 2 patients
[4]
  MTD of panobinostat alone: 60 mg
Newly diagnosed AML; [9]
  CR rate: 64%
  Median time to relapse: 17.0 months
Newly diagnosed AML; with 8 mg/m^2 idarubicin (day 1–3) and 100 mg/m^2 ara-C (day 1–7), elderly
  MTD of panobinostat: 10 mg
[5]; first 2 cohorts, 20 mg and 30 mg thrice weekly
  DLTs: no DLTs occurred
[5]; plus ara-C and mitoxantrone
  CR/CRi rate: 46%
[5]; with mitoxantrone and ara-C as salvage therapy
  RP2D of panobinostat: 50 mg
AML; panobinostat 30 mg combined with azacitidine
  Grade ≥ 3 AEs: 97%
BRCA1, CHK1, and RAD51
  Expression of BRCA1, CHK1, and RAD51: decreases the levels of key proteins BRCA1, CHK1, and RAD51; also recorded: reduce the expression of BRCA1, CHK1, and RAD51
[6]
  Cell death (caspase-dependent apoptosis): induces cell death

## Nc1ncn([C@@H]2O[C@H](CO)[C@@H](O)[C@H]2O)c(=O)n1 [azacitidine]
AML; azacitidine alone
  Grade ≥ 3 AEs: 81%

## O=C(CCCCCCC(=O)Nc1ccccc1)NO [vorinostat]
De novo AML; median follow-up of 82 weeks
  Median overall survival: 82 weeks
De novo AML; with idarubicin and ara-C
  All-grade cardiac events: 15%
  Diarrhea: 72%
  Nausea: 65%
